Legend:
recombinant human AKR1C2 = target: T1, recombinant human AKR1C2 (Homo sapiens, UniProt P52895); assay: Related enzyme screen; assay type: biochemical; conditions: preclinical screen
T1 sequence (P52895 1-323): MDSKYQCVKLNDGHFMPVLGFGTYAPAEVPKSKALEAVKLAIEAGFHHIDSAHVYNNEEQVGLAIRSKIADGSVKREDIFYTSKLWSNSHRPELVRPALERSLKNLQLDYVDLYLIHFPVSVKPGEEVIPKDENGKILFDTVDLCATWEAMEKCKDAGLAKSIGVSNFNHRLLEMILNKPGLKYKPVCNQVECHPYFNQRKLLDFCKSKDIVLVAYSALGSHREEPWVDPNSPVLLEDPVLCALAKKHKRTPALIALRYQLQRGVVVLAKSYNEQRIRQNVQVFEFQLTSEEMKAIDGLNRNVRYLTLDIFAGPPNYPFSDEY

human AKR1D1 = target: T2, human AKR1D1 (Homo sapiens, UniProt P51857); assay: AKR1D1 inhibition, cortisone as model substrate; assay type: biochemical
T2 sequence (P51857 1-326): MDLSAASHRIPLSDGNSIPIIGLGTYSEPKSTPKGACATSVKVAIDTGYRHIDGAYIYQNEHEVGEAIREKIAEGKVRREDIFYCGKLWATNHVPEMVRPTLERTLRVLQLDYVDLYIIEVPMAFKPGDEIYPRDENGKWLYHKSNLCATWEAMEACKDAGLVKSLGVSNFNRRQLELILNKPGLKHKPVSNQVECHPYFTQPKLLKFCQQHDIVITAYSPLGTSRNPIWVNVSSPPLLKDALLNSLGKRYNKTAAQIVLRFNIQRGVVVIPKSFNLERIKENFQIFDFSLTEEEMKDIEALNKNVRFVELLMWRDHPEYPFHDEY

[1] = tested on: adult premenopausal women with endometriosis-related pain symptoms; assay: AKRENDO1 phase IIa trial, liver laboratory parameters; assay type: in vivo, human
Procedure, shortened: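 Over 12 weeks of oral dosing or placebo, ALT, AST, total bilirubin and INR were measured at all visits except visit 2. Baseline was the last value before treatment start (visit 3, otherwise screening). Suspected liver injury was worked up per FDA 2009 DILI guidance. Severity was graded by DILI Expert Working Group criteria and causality by RUCAM. Post-baseline ALT was classed by ULN multiples.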

AKR1C3 = target: T3, AKR1C3 (Homo sapiens, UniProt P42330); assay: AKR1C3 biochemical assay; conditions: in vitro
T3 sequence (P42330 1-323): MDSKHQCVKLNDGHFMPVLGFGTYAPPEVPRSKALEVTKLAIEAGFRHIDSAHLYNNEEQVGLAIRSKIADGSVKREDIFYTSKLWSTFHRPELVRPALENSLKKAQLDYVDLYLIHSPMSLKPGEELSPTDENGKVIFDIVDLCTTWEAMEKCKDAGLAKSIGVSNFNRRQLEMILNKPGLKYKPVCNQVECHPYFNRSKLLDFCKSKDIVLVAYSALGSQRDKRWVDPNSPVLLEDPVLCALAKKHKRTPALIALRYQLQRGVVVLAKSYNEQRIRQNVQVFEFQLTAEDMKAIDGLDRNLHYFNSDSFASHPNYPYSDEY

[2] = AKRENDO1 population pharmacokinetic analysis; assay type: in vivo, human; conditions: 3 mg OD relative to all doses >3 mg; 95% confidence interval, 11–59; popPK model
progesterone receptor = conditions: cited from earlier work
recombinant human AKR1C4 = target: T4, recombinant human AKR1C4 (Homo sapiens, UniProt P17516); assay: Related enzyme screen; assay type: biochemical; conditions: preclinical screen
T4 sequence (P17516 1-323): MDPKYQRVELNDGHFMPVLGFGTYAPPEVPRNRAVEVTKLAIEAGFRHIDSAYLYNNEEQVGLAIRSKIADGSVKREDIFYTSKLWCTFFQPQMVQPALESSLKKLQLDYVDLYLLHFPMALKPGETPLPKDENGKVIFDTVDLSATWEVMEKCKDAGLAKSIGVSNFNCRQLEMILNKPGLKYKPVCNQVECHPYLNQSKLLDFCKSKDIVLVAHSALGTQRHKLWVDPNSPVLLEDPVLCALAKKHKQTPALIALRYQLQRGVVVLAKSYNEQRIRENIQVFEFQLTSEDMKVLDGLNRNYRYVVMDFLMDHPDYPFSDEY

[3] = tested on: healthy pre- and postmenopausal women; conditions: cited from earlier work
serum androsterone = assay: AKRENDO1 pharmacodynamics; assay type: in vivo, human; conditions: completers
endometriotic lesions = conditions: cited from earlier work
[4] = 60 mg BID; cited from earlier work
[5] = 3 mg OD n = 11, largest value per participant
[6] = 3 mg OD n = 11, treatment-emergent
[7] = 10 mg OD n = 31, largest value per participant
[8] = 10 mg OD n = 31, treatment-emergent
[9] = 30 mg BID n = 11, largest value per participant
[10] = 30 mg BID n = 11, treatment-emergent
[11] = 30 mg OD n = 10, largest value per participant
[12] = 30 mg OD n = 10, treatment-emergent
[13] = 60 mg BID n = 27, largest value per participant
[14] = 60 mg BID n = 27, treatment-emergent

## CN(CCC(=O)O)C(=O)c1ccc2c(c1)CC[C@@H]1[C@@H]2CC[C@]2(C)C(c3cncc(F)c3)=CC[C@@H]12 [BAY1128688]
Recombinant human AKR1C2
  activity against related enzyme: no relevant activity
Human AKR1D1; 100 µM, cortisone as model substrate, Bayer AG, data on file
  inhibition of human AKR1D1 activity: 11%
Human AKR1D1; preclinical screen
  activity against related enzyme: no relevant activity
[1]; [5]
  ALT > 2 × ULN and ≤3 × ULN: 0 n (%)
  ALT > 3 × ULN and ≤5 × ULN: 0 n (%)
  ALT > 5 × ULN and ≤8 × ULN: 0 n (%)
  ALT > 8 × ULN: 0 n (%)
  AST > 3 × ULN and ≤5 × ULN: 0 n (%)
  AST > 8 × ULN: 0 n (%)
[1]; [6]
  ALT, total number of participants with > 2 × ULN: 0 n (%)
  AST, total number of participants with > 2 × ULN: 0 n (%)
  Bilirubin in serum > 2 × ULN: 0 n (%)
[1]; [7]
  ALT > 2 × ULN and ≤3 × ULN: 1 (3.2) n (%)
  ALT > 3 × ULN and ≤5 × ULN: 0 n (%)
  ALT > 5 × ULN and ≤8 × ULN: 0 n (%)
  ALT > 8 × ULN: 0 n (%)
  AST > 3 × ULN and ≤5 × ULN: 0 n (%)
  AST > 8 × ULN: 0 n (%)
[1]; [8]
  ALT, total number of participants with > 2 × ULN: 1 (3.2) n (%)
  AST, total number of participants with > 2 × ULN: 0 n (%)
  Bilirubin in serum > 2 × ULN: 0 n (%)
[1]; [9]
  ALT > 2 × ULN and ≤3 × ULN: 0 n (%)
  ALT > 3 × ULN and ≤5 × ULN: 0 n (%)
  ALT > 5 × ULN and ≤8 × ULN: 0 n (%)
  ALT > 8 × ULN: 0 n (%)
  AST > 3 × ULN and ≤5 × ULN: 0 n (%)
  AST > 8 × ULN: 0 n (%)
[1]; [10]
  ALT, total number of participants with > 2 × ULN: 0 n (%)
  AST, total number of participants with > 2 × ULN: 0 n (%)
  Bilirubin in serum > 2 × ULN: 0 n (%)
[1]; [11]
  ALT > 2 × ULN and ≤3 × ULN: 0 n (%)
  ALT > 3 × ULN and ≤5 × ULN: 2 (20.0) n (%)
  ALT > 5 × ULN and ≤8 × ULN: 0 n (%)
  ALT > 8 × ULN: 1 (10.0) n (%)
  AST > 3 × ULN and ≤5 × ULN: 0 n (%)
  AST > 8 × ULN: 1 (10.0) n (%)
[1]; [12]
  ALT, total number of participants with > 2 × ULN: 3 (30.0) n (%)
  AST, total number of participants with > 2 × ULN: 1 (10.0) n (%)
  Bilirubin in serum > 2 × ULN: 1 (10.0) n (%)
[1]; [13]
  ALT > 2 × ULN and ≤3 × ULN: 1 (3.7) n (%)
  ALT > 3 × ULN and ≤5 × ULN: 3 (11.1) n (%)
  ALT > 5 × ULN and ≤8 × ULN: 1 (3.7) n (%)
  ALT > 8 × ULN: 1 (3.7) n (%)
  AST > 3 × ULN and ≤5 × ULN: 2 (7.4) n (%)
  AST > 8 × ULN: 1 (3.7) n (%)
[1]; [14]
  ALT, total number of participants with > 2 × ULN: 6 (22.2) n (%)
  AST, total number of participants with > 2 × ULN: 3 (11.1) n (%)
  Bilirubin in serum > 2 × ULN: 2 (7.4) n (%)
[1]; AKRENDO1
  Dose-dependency of increase in liver transaminases up to liver injury: Risk increased with dose, but extent of ALT increase/liver injury not directly correlated with exposure
  Dose-dependency of isolated increase in serum bilirubin: Directly correlated with exposure
  Timing of increase in liver transaminases up to liver injury: >8 weeks of exposure to BAY1128688
[1]; after end of treatment
  time to restoration of normal ALT levels: up to 3 months
[1]; all dose groups
  participants with ALT increase > 5 × ULN: Three
[1]; all dose groups, 90 exposed
  participants with increased ALT > 3 × ULN: eight
[1]; at around 12 weeks of treatment
  hepatotoxicity (elevations in serum ALT): Dose-/exposure-dependent hepatotoxicity was observed
AKR1C3
  IC50: < 2 nM
[2]
  increase in relative bioavailability: 35%
Progesterone receptor
  agonism or antagonism: no relevant agonism or antagonism
Recombinant human AKR1C4
  activity against related enzyme: no relevant activity
[3]; 90 mg OD and 60 mg BID, 2 weeks
  increases in ALT or AST: no increases
[3]; exploratory evaluation of bile acids
  influence on bile acid metabolism: did not indicate any influence
[3]; healthy premenopausal women, up to 60 mg BID for 28 days
  ovarian cycles: normal ovarian cycles were maintained
[3]; multiple doses
  serum androsterone: dose-dependent increase
Serum androsterone
  cyclicity of sex hormones: No changes
Serum androsterone; from visit 4 onwards, 12 weeks
  serum concentrations of androsterone: increased dose-dependently
Endometriotic lesions
  effect on endometriotic lesions compared with vehicle group: reduced endometriotic lesions
  ovarian cyclicity after treatment: remained unchanged
[4]
  total concentration in human plasma: approximately 10 µM
  unbound maximum steady-state concentration in human plasma: < 0.1 µM

Reference: paper PMC10439066 (Drugs in R&D, 2023)
